From ChEMBL document CHEMBL1141143, “Novel 17beta-substituted conformationally constrained neurosteroids that modulate GABA A receptors” (J Med Chem, 2005)

Molecular target: GABA-A receptor; anion channel (Rattus norvegicus) (UniProt O09028+P15431+P18506+P18508+P19969+P20236+P23574+P23576+P28471+P28473+P30191+P62813+P63079+P63138+Q91ZM7+Q9ES14)
Experiment: Displacement of [3H]EBOB from GABA-A receptors of rat cerebellum
Assay type: tissue-based
In short: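 Rat cerebellar synaptosomal membranes: homogenized in 0.32 M sucrose, differentially centrifuged, water-lysed, Tris HCl (pH 7.4) washed, frozen; thawed membranes spun in 50 mM Tris HCl with 0.2 M NaCl. Incubated 2 h at 25 °C with 1 nM [3H]EBOB; nonspecific binding with 50 µM picrotoxin. Duplicates filtered on GF/B. Specific binding ratio with/without steroid fitted by nonlinear regression; mean ± SEM.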

## Cc1ccc(C#C[C@H]2CC[C@H]3[C@@H]4CC[C@H]5C[C@H](O)CC[C@]5(C)[C@H]4CC[C@]23C)cc1
  Ks: 4100 nM

## C#C[C@H](O)[C@H]1CC[C@H]2[C@@H]3CC[C@H]4C[C@H](O)CC[C@]4(C)[C@H]3CC[C@]12C
  Ks: 494 nM

## C#C[C@@H](O)[C@H]1CC[C@H]2[C@@H]3CC[C@H]4C[C@H](O)CC[C@]4(C)[C@H]3CC[C@]12C
  Ks: 145 nM

## C#C[C@H](OC)[C@H]1CC[C@H]2[C@@H]3CC[C@H]4C[C@H](O)CC[C@]4(C)[C@H]3CC[C@]12C
  Ks: 924 nM

## C#CC(=O)[C@H]1CC[C@H]2[C@@H]3CC[C@H]4C[C@H](O)CC[C@]4(C)[C@H]3CC[C@]12C
  Ks: 844 nM

## CC(O)C#C[C@H]1CC[C@H]2[C@@H]3CC[C@H]4C[C@H](O)CC[C@]4(C)[C@H]3CC[C@]12C (stereo partly drawn)
  Ks: 946 nM

## COc1ccc(C#C[C@H](O)[C@H]2CC[C@H]3[C@@H]4CC[C@H]5C[C@H](O)CC[C@]5(C)[C@H]4CC[C@]23C)cc1
  Ks: 1640 nM

## C[C@]12CC[C@@H](O)C[C@@H]1CC[C@@H]1[C@@H]2CC[C@]2(C)[C@@H](C#CBr)CC[C@@H]12
  Ks: 350 nM

## COc1ccc(C#C[C@@H](O)[C@H]2CC[C@H]3[C@@H]4CC[C@H]5C[C@H](O)CC[C@]5(C)[C@H]4CC[C@]23C)cc1
  Ks: 870 nM

## C=C=C[C@H](O)[C@H]1CC[C@H]2[C@@H]3CC[C@H]4C[C@H](O)CC[C@]4(C)[C@H]3CC[C@]12C
  Ks: 810 nM

## CC(=O)[C@H]1CC[C@H]2[C@@H]3CC[C@H]4C[C@H](O)CC[C@]4(C)[C@H]3CC[C@]12C
  Ks: 198 nM

## C#C[C@@H](OC)[C@H]1CC[C@H]2[C@@H]3CC[C@H]4C[C@H](O)CC[C@]4(C)[C@H]3CC[C@]12C
  Ks: 802 nM

## C=C=C[C@@H](O)[C@H]1CC[C@H]2[C@@H]3CC[C@H]4C[C@H](O)CC[C@]4(C)[C@H]3CC[C@]12C
  Ks: 2.8 nM
